# Assays:
# HT-29 [1] = experiment: Antitumor activity against human HT29 cells implanted in CD1 mouse assessed as clonogenic survival at 562 umol/kg, ip after 18 hrs relative to control; type: functional
# How it was run: (§1)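 HT29 xenografts in CD-1 homozygous nude mice; single i.p. dose of drug alone, formulated as the HCl salt in 0.9% saline, 5% DMSO/saline or lactate buffer (pH 4.0). Tumors excised 18 h later, dissociated to single-cell suspensions and plated. Clonogens/g of tumor counted; surviving fraction = treated/control clonogens/g.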
# SiHa [2] = experiment: Ratio of IC50 for SiHa cells under oxic conditions to hypoxic conditions after 4 hrs; type: functional, Homo sapiens
# SiHa [3] = experiment: Cytotoxicity against human SiHa cells under hypoxic conditions after 4 hrs; type: functional, cell-based
# HT-29 [4] = experiment: Effect on human HT29 cells under hypoxic conditions assessed as drug level causing 10% clonogenic survival; type: functional
# How it was run: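 HT29 suspensions (1 or 2 × 10^6 cells/mL) in serum-free medium were stirred under 5% CO2/95% N2 for 90 min. Drug was added from deoxygenated DMSO stock at a level giving about 10% survival at 1 h, and samples were taken up to 3 h. Clonogenic survival (14 days, methylene blue) was fitted with the HPLC concentration–time data, and the 10% survival exposure was interpolated.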
# HT-29 [5] = experiment: Diffusion coefficient, D in HT29 multicellular layers; type: ADME, cell-based; settings: human
# How it was run: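 HT29 multicellular layers were grown 3 days on collagen-coated Teflon membranes, equilibrated 60 min under 95% O2/5% CO2 at 37 °C, then placed in a diffusion chamber. Donor and receiver were sampled up to 5 h and assayed by HPLC. D came from fitting both profiles to a Fickian model with membrane and MCL in series, corrected by support-only Ds.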
# [6] = Solubility in culture medium in presence of 5% fetal calf serum; type: physicochemical; settings: culture medium with 5% fetal calf serum
# HT-29 [7] = experiment: Cytotoxicity against human HT29 cells under hypoxic conditions after 4 hrs; type: functional, cell-based; settings: HT-29, 4 h
# HT-29 [8] = experiment: Antitumor activity against human HT29 cells implanted in CD1 mouse at 562 umol/kg, ip administered 5 mins after irradiation by excision assay relative to radiation alone; type: functional
# How it was run: (§2)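 Hypoxic-cell excision assay in HT29 xenografts in CD-1 homozygous nude mice. Mice received 20 Gy γ radiation to sterilize oxic tumor cells, then a single i.p. drug dose (HCl salt in saline, 5% DMSO/saline or pH 4.0 lactate buffer) 5 min later. Tumors excised at 18 h and plated for clonogens/g. Log cell kill = log(clonogens/g, radiation only) − log(clonogens/g, radiation plus drug).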
# HT-29 [9] = experiment: Ratio of IC50 for HT29 cells under oxic conditions to hypoxic conditions after 4 hrs; type: functional, Homo sapiens
# [10] = Half life in CD1 mouse at 562 umol/kg, ip; type: ADME, organism-based; settings: in vivo
# How it was run: (§3)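 Single i.p. dose to CD-1 homozygous nude mice, drug as HCl salt in 0.9% saline, 5% DMSO/saline or lactate buffer (pH 4.0). Plasma total drug measured by HPLC at 75 or 100% of MTD (MTD from 1.33-fold dose steps, 6 mice). Noncompartmental analysis gave AUC, Cmax and t1/2.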
# [11] = AUC in CD1 mouse at 562 umol/kg, ip; type: ADME, organism-based; settings: plasma; how it was run: as §3
# [12] = Cmax in CD1 mouse at 562 umol/kg, ip; type: ADME, organism-based; parameters: dose 562 umol/kg, route intraperitoneal; settings: in vivo; how it was run: as §3
# Mus musculus = experiment: Toxicity in ip dosed CD1 mouse; type: organism-based; settings: in vivo
# How it was run: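 MTD in CD-1 homozygous nude mice after single i.p. doses (HCl salts in saline, 5% DMSO/saline or lactate buffer pH 4.0), escalated in 1.33-fold increments. MTD taken as the highest dose causing no death, no body weight loss >15% and no other severe morbidity in any of 6 mice.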
# [13] = AUC in CD1 mouse at 750 umol/kg, ip; type: ADME, organism-based; settings: plasma; how it was run: as §3
# HT-29 [14] = experiment: Antitumor activity against human HT29 cells implanted in CD1 mouse assessed as clonogenic survival at 750 umol/kg, ip after 18 hrs relative to control; type: functional; how it was run: as §1
# [15] = Cmax in CD1 mouse at 750 umol/kg, ip; type: ADME, organism-based; parameters: dose 750 umol/kg, route intraperitoneal; settings: in vivo; how it was run: as §3
# HT-29 [16] = experiment: Antitumor activity against human HT29 cells implanted in CD1 mouse at 750 umol/kg, ip administered 5 mins after irradiation by excision assay relative to radiation alone; type: functional; how it was run: as §2
# [17] = Half life in CD1 mouse at 750 umol/kg, ip; type: ADME, organism-based; settings: in vivo; how it was run: as §3
# [18] = Half life in CD1 mouse at 421 umol/kg, ip; type: ADME, organism-based; settings: in vivo; how it was run: as §3
# [19] = Cmax in CD1 mouse at 421 umol/kg, ip; type: ADME, organism-based; parameters: dose 421 umol/kg, route intraperitoneal; settings: in vivo; how it was run: as §3
# [20] = AUC in CD1 mouse at 421 umol/kg, ip; type: ADME, organism-based; settings: plasma; how it was run: as §3
# HT-29 [21] = experiment: Antitumor activity against human HT29 cells implanted in CD1 mouse assessed as clonogenic survival at 1000 umol/kg, ip after 18 hrs relative to control; type: functional; how it was run: as §1
# HT-29 [22] = experiment: Antitumor activity against human HT29 cells implanted in CD1 mouse at 1000 umol/kg, ip administered 5 mins after irradiation by excision assay relative to radiation alone; type: functional; how it was run: as §2
# [23] = Half life in CD1 mouse at 1000 umol/kg, ip; type: ADME, organism-based; settings: in vivo; how it was run: as §3
# [24] = AUC in CD1 mouse at 1000 umol/kg, ip; type: ADME, organism-based; settings: plasma; how it was run: as §3
# [25] = Cmax in CD1 mouse at 1000 umol/kg, ip; type: ADME, organism-based; parameters: dose 1000 umol/kg, route intraperitoneal; settings: in vivo; how it was run: as §3
# [26] = Half life in CD1 mouse at 316 umol/kg, ip; type: ADME, organism-based; settings: in vivo; how it was run: as §3
# [27] = Cmax in CD1 mouse at 316 umol/kg, ip; type: ADME, organism-based; parameters: dose 316 umol/kg, route intraperitoneal; settings: in vivo; how it was run: as §3
# [28] = Protein binding in mouse plasma by equilibrium dialysis; type: ADME, cell-free; settings: read-out: PPB (converted)
# HT-29 [29] = experiment: Antitumor activity against human HT29 cells implanted in CD1 mouse assessed as clonogenic survival at 316 umol/kg, ip after 18 hrs relative to control; type: functional; how it was run: as §1
# HT-29 [30] = experiment: Antitumor activity against human HT29 cells implanted in CD1 mouse at 316 umol/kg, ip administered 5 mins after irradiation by excision assay relative to radiation alone; type: functional; how it was run: as §2
Compound,Ratio IC50 (SiHa [2]),IC50 (SiHa [3]) [µM],Activity (HT-29 [4]) [µM·h],D (HT-29 [5]) [cm²/s],solubility [6] [mM],IC50 (HT-29 [7]) [µM],Ratio IC50 (HT-29 [9]),MTD (Mus musculus),further results
[O-][n+]1nc(NCCN2CCOCC2)[n+]([O-])c2ccccc21,44,6.6,47.5,3.63e-07,> 49,17.3,34,562 µmol/kg,LCK (HT-29 [1]): 0.29; LCK (HT-29 [8]): 0.6; half-life [10]: 16.5 min; AUC [11]: 105 µM·h; Cmax [12]: 160 µM
CCOc1ccc2c(c1)[n+]([O-])c(NCCN(C)C)n[n+]2[O-],245,0.8,50.1,,> 50,2.6,121,1000 µmol/kg,AUC [13]: 82.3 µM·h; LCK (HT-29 [14]): 0.09; Cmax [15]: 85.7 µM; LCK (HT-29 [16]): 0.83; half-life [17]: 31.6 min
COCCOc1ccc2c(c1)[n+]([O-])c(NCCN(C)C)n[n+]2[O-],401,1.6,51.8,,> 51,5,117,1330 µM/g,LCK (HT-29 [1]): -0.08; LCK (HT-29 [8]): 0.3; half-life [10]: 44.9 min; AUC [11]: 257 µM·h
CN(C)CCNc1n[n+]([O-])c2ccc(C(C)(C)C)cc2[n+]1[O-],78,1.1,11.4,8.63e-07,38,3.7,99,421 µmol/kg,half-life [18]: 12.5 min; Cmax [19]: 16.1 µM; AUC [20]: 9.73 µM·h
COc1ccc2c(c1)[n+]([O-])c(NCCN(C)C)n[n+]2[O-],232,2.9,26.1,2.32e-07,46,7.7,89,1000 µmol/kg,LCK (HT-29 [21]): 0.15; LCK (HT-29 [22]): 1.84; half-life [23]: 51.5 min; AUC [24]: 240 µM·h; Cmax [25]: 157 µM
CC(C)Oc1ccc2c(c1)[n+]([O-])c(NCCN(C)C)n[n+]2[O-],31,3.2,22.3,,> 55,6.2,162,1330 µmol/kg,LCK (HT-29 [21]): -0.17; LCK (HT-29 [22]): 0.53; half-life [23]: 26.1 min; AUC [24]: 102 µM·h; Cmax [25]: 123 µM
CCCN(CCC)CCNc1n[n+]([O-])c2ccccc2[n+]1[O-],68,2,3.9,1.71e-06,> 25,1.7,82,316 µmol/kg,half-life [26]: 11.8 min; Cmax [27]: 17 µM; fraction unbound [28]: 0.023; LCK (HT-29 [29]): 0.01; LCK (HT-29 [30]): 0.25
